Bioassay records from PubChem.
A1 inh = inhibitors of the anti-apoptotic protein A1, read as caspase activation | MEF A1-2A-BIM cells, Caspase-Glo 3/7 luminescence, 3 h; percent of clofoctol response, vehicle zero | caspase activation, % (test concentration not listed) | 330,000 compounds, 0.066% hits;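 active = over half of replicate activation scores above 10%, or exactly half above 10 with the replicate mean above 10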
UPR XBP1 act = adaptive UPR (XBP1) activation | CHO-XBP1 luciferase reporter, IRE1-XBP1 UPR activation, luminescence; percent of tunicamycin response, DMSO as zero | 330,000 compounds, 0.33% hits | activation, % at 20 µM | AID 463104;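 active = versus positive control, 20 µM dose yields 30% or more activation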
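Material: CHO cell line with stable XBP1 luciferase reporter; schedule: 16-18 h cell attachment at 37 °C, then 6 h compound exposure; signal: glow luminescence from Steady-Glo reagent; medium: serum-containing F12 medium, 10% FBS; benchmarks: tunicamycin 10 µg/mL and vehicle-only wells; read-out: percent activation relative to tunicamycin reference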
UPR CHOP act = activators of apoptotic arm of unfolded protein response (CHOP); 330,000 compounds, 0.34% hits; activation, % at 10 µM; AID 449763; CHO-CHOP luciferase reporter, UPR activation, luminescence; percent of tunicamycin response over DMSO baseline;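 active = at 10 µM dose, activation of 40% or more, normalized to positive control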
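Test system: CHO CHOP reporter cells. Input: 500 CHO-CHOP cells per well. Medium: F12 with 10% FBS. Technique: luciferase luminescence. Measure: percent activation relative to tunicamycin control. Dosing: 10 µM compound, 0.5% DMSO. Timing: 16-18 h cell attachment, then 6 h compound exposure, 37 °C.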
CHOP inh = blocks CHOP induction under ER stress; inhibition, % at 10 µM; AID 2732; 220,000 compounds, 3.8% hits; CHO-K1 CHOP-promoter luciferase, tunicamycin-induced, 15-18 h;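 active = compounds that reduced the stress-induced luciferase reporter signal by more than about 70% of percent inhibition, limit read from the data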
Each line names hits and unclear results; the compound was inactive in the other large screens; ! = repeats disagree. This is one part of a sample in which hits are shown more often than they occur.

O=C(CCc1nnc2ccc(NCc3ccccc3Cl)nn12)NC1CCCCC1	none (no result: CHOP inh)
CC(C)=CCC/C(C)=C/C=N/NC(=O)c1cccc([N+](=O)[O-])c1	CHOP inh 89
Cn1nnnc1SCC(=O)Nc1cccc(S(=O)(=O)N2CCCC2)c1	none
CCCOn1c(OCC(C)C)nc2ccccc2c1=O	CHOP inh 73
CCN(c1ccccc1)S(=O)(=O)c1ccc(NN)nc1	none (no result: CHOP inh)
O=C1C(=O)N(c2ccccc2)C(c2ccccc2[N+](=O)[O-])/C1=C(\O)c1ccccc1 (stereo not drawn)	none
C#CCOCCOCCOCCNc1nc(N2CCN(C(=O)Cn3cc(CC(C)O)nn3)CC2)nc(N2CCN(C(=O)[C@H]([C@@H](C)CC)n3cc(CCCN=C(N)N)nn3)CC2)n1 (stereo partly drawn)	none
CCCN1C/C(=C/c2cccc([N+](=O)[O-])c2)C(=O)/C(=C/c2cccc([N+](=O)[O-])c2)C1	CHOP inh 100 (no result: A1 inh, UPR XBP1 act, UPR CHOP act)
CC(=O)C1=C(C)NC(=O)CC1c1ccccc1Cl (stereo not drawn)	none
CCOc1cccc(-c2nn(-c3ccccc3)cc2/C=C(/C#N)C(=O)NCCCn2ccnc2)c1	CHOP inh 95
Cc1ccc(C(C(=O)NC2CCCC2)N2CCc3ccccc32)cc1 (stereo not drawn)	CHOP inh 79
O=C(COC(=O)C12CC3CC(CC(C3)C1)C2)NC12CC3CC(CC(C3)C1)C2	CHOP inh 75.7
Cc1ccc(-n2nc(C)c3c(C)c(CCC(=O)NCc4ccccc4)c(C)nc32)cc1	CHOP inh 70
Cc1cccc(C(=O)Nc2cccc(C(=O)N/N=C/c3ccncc3)c2)c1	none
Cc1cc(C)cc(N(CC(=O)Nc2ccc(-c3nc4ccc(C)cc4s3)cc2)S(C)(=O)=O)c1	none
CN(C(=O)Nc1ccc(Cl)cc1Cl)[C@H]1c2cc(Br)ccc2OC[C@H]1CO	CHOP inh 89
COc1cc(Cl)c(C)cc1NC(=O)CSc1ccccc1	none
CCCC(=O)n1nc(-c2cccnc2)nc1NCc1ccccc1	CHOP inh 70 (no result: A1 inh, UPR XBP1 act, UPR CHOP act)
O=C(CSc1nc2ccccc2[nH]1)Nc1nc(-c2ccc(Br)cc2)cs1	CHOP inh 77
CC(C)Oc1ccc(CCC(=O)N/N=C/c2ccc3c(c2)OCO3)cc1	none (no result: CHOP inh)
CCOC(=O)c1cnc(-n2nc(C)cc2C)nc1Nc1ccc(C)cc1	none (no result: A1 inh, UPR XBP1 act, UPR CHOP act)
O=C(CN(C1CCCCC1)S(=O)(=O)c1ccc(F)cc1)Nc1ccc2c(c1)OCO2	none
O=c1oc2ccccc2cc1-c1nc2c(s1)CCCC2	CHOP inh 96
COc1ccc(C(=O)N(CCc2ccccc2)Cc2ccccc2)c(OC)n1	none (no result: CHOP inh)
Cc1ccc(S(=O)(=O)Nc2ccccc2C(O)c2ccccc2)cc1 (stereo not drawn)	none (no result: CHOP inh)
COc1cccc(NC(=O)C(C)OC(=O)CCCNC(=O)c2ccc(Cl)cc2)c1 (stereo not drawn)	none (no result: CHOP inh)
COCCCNc1nc2c(c(=O)n(C)c(=O)n2C)n1Cc1cccc(OC)c1	none
O=C(Nc1nc2c(s1)CCCC2)c1cc(-c2ccccc2)nc2ccccc12	CHOP inh 80.8
Cc1ccc(Oc2cc(NC(=O)CCCn3nc([N+](=O)[O-])cc3C)cc([N+](=O)[O-])c2)cc1	CHOP inh 73
Cc1cccc(NC(=S)N2CCC(NC(=O)C3CCCCC3)CC2)c1	none (no result: CHOP inh)
CCOC(=O)c1ccccc1NC(=O)CSc1ncc(C(=O)OCC)c(N)n1	CHOP inh 75
Cc1cccc(OCCCC(=O)N2CCCCCC2)c1C	none (no result: CHOP inh)
COc1cccc(NC(=O)Nc2cccc(C(=O)O)c2)c1	CHOP inh 76
CCc1nc(SCC(=O)Nc2nnc(CC)s2)c2c(C)c(C)sc2n1	CHOP inh 96
Cc1ccc(-n2c(N)c(C(=O)Nc3c(C)n(C)n(-c4ccccc4)c3=O)c3nc4ccccc4nc32)cc1C	CHOP inh 91
COc1cc(C)c(C(=O)Oc2cc(C)c(C(=O)O)c(O)c2C)c(OC)c1C	none
CSCCC(NC(=O)C12CC3CC(CC(C3)C1)C2)C(=O)OCC(=O)c1ccc(Cl)cc1 (stereo not drawn)	CHOP inh 75
O=C(NCc1ccc2c(c1)OCO2)c1nc(S(=O)(=O)Cc2ccccc2)ncc1Cl	none (no result: A1 inh, CHOP inh)
CCc1ccc2[nH]c3nc(SCC(=O)NCC4CCCO4)nnc3c2c1 (stereo not drawn)	none (no result: A1 inh, CHOP inh)
CCCCCOC(=O)Nc1nnc(CCCCC)s1	CHOP inh 95.1
CC(C)(C)OC(=O)N[C@@H](Cc1ccccc1)c1nnc(SCC(=O)c2ccc(Cl)cc2)o1	CHOP inh 86
O=C(CSc1n[nH]c(-c2ccncc2)n1)Nc1ccccn1	none
Oc1ccc(C[C@@H]2CNC(=S)N2CCc2cc(C(F)(F)F)cc(C(F)(F)F)c2)cc1	CHOP inh 80
Cc1ccc(C)c(N=Nc2ccc(O)c3ncccc23)c1	CHOP inh 103
CCCC(=O)Nc1ccc2oc(-c3ccncc3)nc2c1	none
CC(=O)c1cccc(NC(=O)N2CCOCC2)c1	none (no result: CHOP inh)
O=C(CSc1nc(-c2ccccc2Cl)ns1)Nc1ccc2c(c1)OCO2	none
N#CC1=C(SCC(=O)Nc2cccc3cccnc23)NC(=O)C(C#N)C12CCCCC2 (stereo not drawn)	none
COc1ccc(NC(=O)CSC2=C(C#N)C(c3ccco3)C(C(=O)Nc3nc4ccccc4s3)=C(C)N2)cc1 (stereo not drawn)	none (no result: CHOP inh)
O=C(NCc1ccccc1)c1nc(S(=O)(=O)Cc2ccccc2)ncc1Cl	UPR CHOP act 105 (no result: CHOP inh)
O=C(Nc1ccc(F)cc1)c1nc[nH]c1C(=O)Nc1ccccc1[N+](=O)[O-]	CHOP inh 87 (no result: UPR XBP1 act, UPR CHOP act)
Cc1oc2c(c1C(=O)NCc1cccnc1)C(=O)c1ccccc1C2=O	CHOP inh 104
Cc1ccc(NC(=O)Cn2nnc3ccccc3c2=O)cc1	none
CCCCn1c(=O)[nH]c(=O)c2c1nc(-c1ccc(CC)c([N+](=O)[O-])c1)n2C	CHOP inh 76
CCc1cc2c(=O)[nH]c(N3CCCC3)nc2s1	none
O=C(Cn1ncc2c(=O)oc3ccccc3c21)NC1CC1	none
Cc1ccccc1N(CC(=O)N/N=C/c1ccc(Cl)cc1)C(=O)c1ccccc1	CHOP inh 72
COc1ccc2[nH]c3c(=O)n(N)c(=O)[nH]c3c2c1	none (no result: CHOP inh)
O=C(CCc1ccc(S(=O)(=O)N2CCOCC2)cc1)Nc1c(F)cccc1F	none (no result: CHOP inh)
CC(C)(C)C1CCC(=NOC(=O)c2ccc(F)cc2)CC1 (stereo not drawn)	CHOP inh 82.2
Cn1c(=S)oc2ccccc21	none
CC(C)(C)C1(O)CC(C(F)(F)F)=NN1C(=O)CCCc1ccccc1 (stereo not drawn)	CHOP inh 88
O=C(CCNC(=O)c1ccccc1Cl)NCCc1ccc(Cl)cc1	none (no result: CHOP inh)
CC[C@H](CO)Nc1nc(Nc2cccc(Cl)c2)c2ncn(C(C)C)c2n1	CHOP inh 83
CC(C)(C)c1nnc(NC(=O)c2cc(-c3ccccc3)nc3ccccc23)s1	CHOP inh 74.0
COc1ccc(-c2cc3c(nn2)-c2ccccc2C3=O)cc1	CHOP inh 77.9
CN1CCC(=O)N(CCSc2ccc(Br)cc2)CC1	none
Cc1cc(C)cc(NC(=O)C2C3C=CC4(O3)C2C(=O)N(CCN2CCCCC2)C4C(=O)NC2CCCCC2)c1 (stereo not drawn)	none (no result: CHOP inh)
CCC(C)c1ccccc1N1CC(C(=O)N2CCN(S(=O)(=O)c3ccccc3Br)CC2)CC1=O (stereo not drawn)	none (no result: CHOP inh)
